According to ChEMBL document CHEMBL5344461, “ZX703: A Small-Molecule Degrader of GPX4 Inducing Ferroptosis in Human Cancer Cells” (ACS Med Chem Lett, 2024):
Activity calls are given as the source filed them. No cut-off for these calls is given here.

Columns and labels:
HT-1080 [1] = experiment: Antiproliferative activity against human HT-1080 cells assessed as inhibition of cell growth incubated for 24 hrs by CCK-8 assay; format: functional, cell-based; details: for IC50: HT-1080, 24 h
Outline: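 HT1080 cells exposed to compound for 24 h; viability read by CCK-8; IC50 from growth inhibition.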

[2] = target: Protein cereblon/Phospholipid hydroperoxide glutathione peroxidase GPX4 (Homo sapiens, UniProt P36969+Q96SW2); experiment: PROTAC activity at CRBN/GPX4 (unknown origin); format: protein assay
[3] = target: T1, von Hippel-Lindau disease tumor suppressor/Phospholipid hydroperoxide glutathione peroxidase GPX4 (Homo sapiens) (UniProt P40337+P36969); experiment: PROTAC activity at VHL/GPX4 in human HT-1080 cells assessed as induction of protein degradation at 0.2 uM measured after 6 hrs by Western blot analysis relative to control; format: cell-based
Outline: (§1)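 Time course in HT1080 cells at 0.2 μM compound. GPX4 detected by Western blot. Band density was quantified by gray-scale densitometry and normalized to GAPDH.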

[4] = target: T1, von Hippel-Lindau disease tumor suppressor/Phospholipid hydroperoxide glutathione peroxidase GPX4 (Homo sapiens); experiment: PROTAC activity at VHL/GPX4 in human HT-1080 cells assessed as induction of protein degradation by measuring maximal degradation at 0.06 to 5 uM by Western blot analysis relative to control; format: cell-based; details: dose 0.06-5 µM
HT-1080 [5] = experiment: Induction of ROS accumulation in human HT-1080 cells at 1 uM pretreated with ferroptosis inhibitor, Fer-1 for 2 hrs followed by compound addition and further incubated for 12 hrs by DCFH-DA staining based flow cytometry analysis; format: functional, cell-based
Outline: (§2)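 HT1080 cells loaded with 10 μM DCFH-DA, then treated 12 h with compound at various concentrations; intracellular ROS measured by flow cytometry. For the rescue arm, cells were pretreated 2 h with ferroptosis inhibitor Fer-1 (5 μM) and kept in its presence.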

[6] = target: T1, von Hippel-Lindau disease tumor suppressor/Phospholipid hydroperoxide glutathione peroxidase GPX4 (Homo sapiens); experiment: PROTAC activity at VHL/GPX4 in human HT-1080 cells assessed as induction of protein degradation at 0.2 uM incubated for 12 hrs in presence of MG132 and chloroquine by Western blot analysis; format: cell-based
Outline: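 HT1080 cells treated 12 h with degrader alongside MG132 (0.3 μM) and chloroquine (50 μM); chloroquine given as pretreatment. GPX4 detected by Western blot, band density quantified by gray-scale analysis.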

[7] = target: T1, von Hippel-Lindau disease tumor suppressor/Phospholipid hydroperoxide glutathione peroxidase GPX4 (Homo sapiens); experiment: (§3) PROTAC activity at VHL/GPX4 in human HT-1080 cells assessed as induction of protein degradation by Western blot analysis; format: cell-based
[8] = target: von Hippel-Lindau disease tumor suppressor/Phospholipid hydroperoxide glutathione peroxidase GPX4 (Homo sapiens, UniProt P36969+P40337); experiment: as §3; format: cell-based
HT-1080 [9] = experiment: Induction of ROS accumulation in human HT-1080 cells incubated for 12 hrs by DCFH-DA staining based flow cytometry analysis; format: functional, cell-based; details: dose 0.25-1 µM; outline: as §2
[10] = target: T1, von Hippel-Lindau disease tumor suppressor/Phospholipid hydroperoxide glutathione peroxidase GPX4 (Homo sapiens); experiment: PROTAC activity at VHL/GPX4 in human HT-1080 cells assessed as induction of protein degradation at 0.2 uM measured after 12 hrs by Western blot analysis relative to control; format: cell-based; outline: as §1
[11] = target: T1, von Hippel-Lindau disease tumor suppressor/Phospholipid hydroperoxide glutathione peroxidase GPX4 (Homo sapiens); experiment: PROTAC activity at VHL/GPX4 in human HT-1080 cells assessed as induction of protein degradation at 0.2 uM measured for 24 hrs by Western blot analysis; format: cell-based; outline: as §1

T1 sequence (P36969 whole entry, looked up): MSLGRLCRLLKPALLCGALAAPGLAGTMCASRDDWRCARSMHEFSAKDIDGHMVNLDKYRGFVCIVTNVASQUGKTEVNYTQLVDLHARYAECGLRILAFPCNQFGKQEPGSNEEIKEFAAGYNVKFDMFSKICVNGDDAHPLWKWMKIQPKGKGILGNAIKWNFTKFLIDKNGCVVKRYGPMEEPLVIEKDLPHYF
T1 sequence (P40337 whole entry, looked up): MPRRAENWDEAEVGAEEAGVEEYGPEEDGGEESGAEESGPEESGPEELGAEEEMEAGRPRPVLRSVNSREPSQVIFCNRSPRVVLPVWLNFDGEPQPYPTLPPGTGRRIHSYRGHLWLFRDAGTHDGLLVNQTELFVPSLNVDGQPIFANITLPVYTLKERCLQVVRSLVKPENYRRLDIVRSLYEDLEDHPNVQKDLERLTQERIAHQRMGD
Chain of Protein cereblon/Phospholipid hydroperoxide glutathione peroxidase GPX4 (Q96SW2 whole entry): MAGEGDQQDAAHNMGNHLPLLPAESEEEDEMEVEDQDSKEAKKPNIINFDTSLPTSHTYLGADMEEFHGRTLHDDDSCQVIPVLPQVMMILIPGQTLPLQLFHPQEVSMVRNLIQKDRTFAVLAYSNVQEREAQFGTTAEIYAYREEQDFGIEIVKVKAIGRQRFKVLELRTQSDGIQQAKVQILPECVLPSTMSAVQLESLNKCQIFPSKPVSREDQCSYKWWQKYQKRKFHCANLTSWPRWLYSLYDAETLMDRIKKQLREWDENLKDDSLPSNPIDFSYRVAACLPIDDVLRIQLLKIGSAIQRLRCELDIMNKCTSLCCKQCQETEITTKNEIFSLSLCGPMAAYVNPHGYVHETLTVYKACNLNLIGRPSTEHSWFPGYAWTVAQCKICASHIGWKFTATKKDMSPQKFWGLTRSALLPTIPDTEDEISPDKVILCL
Chain of Protein cereblon/Phospholipid hydroperoxide glutathione peroxidase GPX4 (P36969 whole entry): as the sequence (P36969 whole entry, looked up) above
Chain of von Hippel-Lindau disease tumor suppressor/Phospholipid hydroperoxide glutathione peroxidase GPX4 (P40337 whole entry): as the sequence (P40337 whole entry, looked up) above
Chain of von Hippel-Lindau disease tumor suppressor/Phospholipid hydroperoxide glutathione peroxidase GPX4 (P36969 whole entry): as the sequence (P36969 whole entry, looked up) above

Compound	IC50 (HT-1080 [1])	also measured
Cc1ncsc1-c1ccc(CNC(=O)[C@@H]2C[C@@H](O)CN2C(=O)[C@@H](NC(=O)CCOc2ccc(C(c3ccc(Cl)cc3)N3CCN(C(=O)c4noc(C)c4[N+](=O)[O-])CC3)cc2)C(C)(C)C)cc1 (stereo not given in full)	2160 nM	–
Cc1ncsc1-c1ccc(CNC(=O)[C@@H]2C[C@@H](O)CN2C(=O)[C@@H](NC(=O)COCCOCCOCCOc2ccc(C(c3ccc(Cl)cc3)N3CCN(C(=O)c4noc(C)c4[N+](=O)[O-])CC3)cc2)C(C)(C)C)cc1 (stereo not given in full)	3240 nM	–
O=C1CCC(N2C(=O)c3cccc(NCCOCCOCCOCCn4cc(COc5ccc(N(C(=O)CCl)C(C(=O)NCCc6ccccc6)c6cccs6)cc5Cl)nn4)c3C2=O)C(=O)N1 (stereo not given)	–	EC50 [2]: 200 nM
Cc1ncsc1-c1ccc(CNC(=O)[C@@H]2C[C@@H](O)CN2C(=O)[C@@H](NC(=O)COCCOc2ccc(C(c3ccc(Cl)cc3)N3CCN(C(=O)c4noc(C)c4[N+](=O)[O-])CC3)cc2)C(C)(C)C)cc1 (stereo not given in full)	1830 nM	–
Cc1ncsc1-c1ccc(CNC(=O)[C@@H]2C[C@@H](O)CN2C(=O)[C@@H](NC(=O)COc2ccc(C(c3ccc(Cl)cc3)N3CCN(C(=O)c4noc(C)c4[N+](=O)[O-])CC3)cc2)C(C)(C)C)cc1 (stereo not given in full)	2140 nM	–
Cc1ncsc1-c1ccc(CNC(=O)[C@@H]2C[C@@H](O)CN2C(=O)[C@@H](NC(=O)CCCOc2ccc(C(c3ccc(Cl)cc3)N3CCN(C(=O)c4noc(C)c4[N+](=O)[O-])CC3)cc2)C(C)(C)C)cc1 (stereo not given in full)	–	inhibition (HT-1080 [1]): inactive
Cc1ncsc1-c1ccc(CNC(=O)[C@@H]2C[C@@H](O)CN2C(=O)[C@@H](NC(=O)COCCOCCOCCOCCOc2ccc(C(c3ccc(Cl)cc3)N3CCN(C(=O)c4noc(C)c4[N+](=O)[O-])CC3)cc2)C(C)(C)C)cc1 (stereo not given in full)	4730 nM	–
Cc1ncsc1-c1ccc(CNC(=O)[C@@H]2C[C@@H](O)CN2C(=O)[C@@H](NC(=O)C2CCN(CC3CCN(C(=O)COc4ccc(C(c5ccc(Cl)cc5)N5CCN(C(=O)c6noc(C)c6[N+](=O)[O-])CC5)cc4)CC3)CC2)C(C)(C)C)cc1 (stereo not given in full)	4450 nM	–
Cc1ncsc1-c1ccc(CNC(=O)[C@@H]2C[C@@H](O)CN2C(=O)[C@@H](NC(=O)CN2CCN(CC3CCN(C(=O)COc4ccc(C(c5ccc(Cl)cc5)N5CCN(C(=O)c6noc(C)c6[N+](=O)[O-])CC5)cc4)CC3)CC2)C(C)(C)C)cc1 (stereo not given in full)	4760 nM	–
Cc1ncsc1-c1ccc(CNC(=O)[C@@H]2C[C@@H](O)CN2C(=O)[C@@H](NC2CC3(CCN(C(=O)COc4ccc(C(c5ccc(Cl)cc5)N5CCN(C(=O)c6noc(C)c6[N+](=O)[O-])CC5)cc4)CC3)C2)C(C)(C)C)cc1 (stereo not given in full)	1350 nM	–
Cc1ncsc1-c1ccc([C@H](C)NC(=O)[C@@H]2C[C@@H](O)CN2C(=O)[C@@H](NC(=O)CCCCCCCCCOc2ccc(C(c3ccc(Cl)cc3)N3CCN(C(=O)c4noc(C)c4[N+](=O)[O-])CC3)cc2)C(C)(C)C)cc1 (stereo not given in full)	1210 nM	–
Cc1onc(C(=O)N2CCN(C(c3ccc(Cl)cc3)c3ccc(Cl)cc3)CC2)c1[N+](=O)[O-]	153 nM	–
Cc1ncsc1-c1ccc(CNC(=O)[C@@H]2C[C@@H](O)CN2C(=O)[C@@H](NC(=O)COCCOCCOc2ccc(C(c3ccc(Cl)cc3)N3CCN(C(=O)c4noc(C)c4[N+](=O)[O-])CC3)cc2)C(C)(C)C)cc1 (stereo not given in full)	2070 nM	–

Second part, led by results:

IC50 (HT-1080 [1])	Compound	also measured
435 nM	Cc1ncsc1-c1ccc(CNC(=O)[C@@H]2C[C@@H](O)CN2C(=O)[C@@H](NC(=O)CCCCCCCCCOc2ccc(C(c3ccc(Cl)cc3)N3CCN(C(=O)c4noc(C)c4[N+](=O)[O-])CC3)cc2)C(C)(C)C)cc1 (stereo not given in full)	Activity [3]: 50%; Emax [4]: 86%; Activity (HT-1080 [5]): inactive; Activity [6]: inactive; Activity [7]: Dose-Dependent Effect; EC50 [8]: 135 nM; Activity (HT-1080 [9]): Dose-Dependent Effect; Activity [10]: > 80%; Activity [11]: Active
1680 nM	Cc1ncsc1-c1ccc(CNC(=O)[C@@H]2C[C@@H](O)CN2C(=O)[C@@H](NC(=O)CCCCCCCOc2ccc(C(c3ccc(Cl)cc3)N3CCN(C(=O)c4noc(C)c4[N+](=O)[O-])CC3)cc2)C(C)(C)C)cc1 (stereo not given in full)	–
1540 nM	Cc1ncsc1-c1ccc(CNC(=O)[C@@H]2C[C@@H](O)CN2C(=O)[C@@H](NC(=O)CCCCOc2ccc(C(c3ccc(Cl)cc3)N3CCN(C(=O)c4noc(C)c4[N+](=O)[O-])CC3)cc2)C(C)(C)C)cc1 (stereo not given in full)	–
767 nM	Cc1ncsc1-c1ccc(CNC(=O)[C@@H]2C[C@@H](O)CN2C(=O)[C@@H](NC(=O)CCCCCCCCOc2ccc(C(c3ccc(Cl)cc3)N3CCN(C(=O)c4noc(C)c4[N+](=O)[O-])CC3)cc2)C(C)(C)C)cc1 (stereo not given in full)	–
1360 nM	Cc1ncsc1-c1ccc(CNC(=O)[C@@H]2C[C@@H](O)CN2C(=O)[C@@H](NC(=O)CCCCCCOc2ccc(C(c3ccc(Cl)cc3)N3CCN(C(=O)c4noc(C)c4[N+](=O)[O-])CC3)cc2)C(C)(C)C)cc1 (stereo not given in full)	–
2290 nM	Cc1ncsc1-c1ccc(CNC(=O)[C@@H]2C[C@@H](O)CN2C(=O)[C@@H](NC(=O)CCCCCOc2ccc(C(c3ccc(Cl)cc3)N3CCN(C(=O)c4noc(C)c4[N+](=O)[O-])CC3)cc2)C(C)(C)C)cc1 (stereo not given in full)	–
889 nM	Cc1ncsc1-c1ccc(CNC(=O)[C@@H]2C[C@@H](O)CN2C(=O)[C@@H](NC(=O)CCCCCCCCCCOc2ccc(C(c3ccc(Cl)cc3)N3CCN(C(=O)c4noc(C)c4[N+](=O)[O-])CC3)cc2)C(C)(C)C)cc1 (stereo not given in full)	–
2350 nM	Cc1ncsc1-c1ccc(CNC(=O)[C@@H]2C[C@@H](O)CN2C(=O)[C@@H](NC(=O)CCCCCCCCCCCOc2ccc(C(c3ccc(Cl)cc3)N3CCN(C(=O)c4noc(C)c4[N+](=O)[O-])CC3)cc2)C(C)(C)C)cc1 (stereo not given in full)	–
